This is a sample that favours compounds with a hit; in the whole collection about 0.64% have one here.
TNAP act hiacc – activators of human TNAP at high phosphate acceptor concentration | activation factor at 20 µM | AID 1136 | P05186 | 200,000 tested, under 10 active | purified TNAP, CDP-star luminescence, 1 M DEA, 30 min; hits give high values; 0 = EDTA background, 1 = DMSO-only activity;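 active = activation factor at least 2 at 20 µM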
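Control set: EDTA negative control, DMSO positive control / Assay system: human TNAP / Quantity: TNAP 1/800 final / Evaluation: TNAP activation factor scaled between EDTA and DMSO control wells / Measured by: luminescent substrate turnover signal / Compound dosing: one dose, 20 µM / Times: 30 min enzyme reaction at room temperature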
TNAP inh hiacc – TNAP (human) inhibition, high acceptor; purified TNAP, CDP-star luminescence, 1 M DEA; inhibition, % at 20 µM; actives 0.03% (n = 200,000); AID 1135;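 active = over 50% inhibition of tissue-nonspecific alkaline phosphatase at 20 µM in the single-dose screen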
PMI act satM6P – increases human PMI activity with near-saturating mannose 6-phosphate. activation factor at 20 µM. AID 1216. actives 0.34% (n = 190,000). coupled PMI enzyme assay, resazurin fluorescence, 20 min; hits give high values; 1 = untreated enzyme, 0 = substrate-free blank;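 active = activation factor of 2 or more at 20 µM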
Target sequence (P34949 whole entry, looked up): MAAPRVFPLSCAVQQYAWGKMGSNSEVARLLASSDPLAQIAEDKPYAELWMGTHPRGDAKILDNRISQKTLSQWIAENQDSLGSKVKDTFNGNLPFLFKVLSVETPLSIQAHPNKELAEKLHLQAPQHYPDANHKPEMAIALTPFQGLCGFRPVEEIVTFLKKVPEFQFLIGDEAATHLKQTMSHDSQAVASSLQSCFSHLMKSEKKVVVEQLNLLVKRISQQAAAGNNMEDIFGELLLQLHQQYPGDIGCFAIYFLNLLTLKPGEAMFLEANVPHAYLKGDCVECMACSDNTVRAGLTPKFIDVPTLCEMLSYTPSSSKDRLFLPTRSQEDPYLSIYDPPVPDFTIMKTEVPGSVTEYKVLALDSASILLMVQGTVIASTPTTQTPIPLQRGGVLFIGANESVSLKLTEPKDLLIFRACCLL
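Test system: human phosphomannose isomerase with PGI, G6PDH, diaphorase coupling enzymes / Doses: 20 µM compound, 1% DMSO / Times: enzyme reaction with compound 20 min at room temperature / Measured by: Diaphorase-driven resazurin-to-resorufin fluorescence, excitation 544, emission 590 nm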
TNAP inh no acc – blocks human TNAP activity with no phosphate acceptor present. AID 1012. P05186. inhibition, % at 20 µM. purified TNAP, CDP-star luminescence, 30 min. actives 0.26% (n = 200,000);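 active = tissue-nonspecific alkaline phosphatase inhibition above about 50% at 20 µM in the single-dose screen, limit read from the data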
PMI act – activators of human phosphomannose isomerase. P34949. purified human PMI, coupled resazurin fluorescence, 20 min; hits give high values; 1 = vehicle control, 0 substrate-free wells. activation factor at 20 µM. actives 0.005% (n = 190,000);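 active = activation factor of 2 or more at 20 µM, relative to plate controls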
Hits are given with their value.

Results for O=C(c1ccc2snnc2c1)N1CCSCC1 ?
TNAP act hiacc: inactive; TNAP inh hiacc: inactive; PMI act satM6P: 2.6; TNAP inh no acc: inactive; PMI act: inactive

What do the screens show for `O=C(Nc1ccccc1N1CCOCC1)c1ccc(Cl)nc1`?
TNAP act hiacc: inactive; TNAP inh hiacc: inactive; PMI act satM6P: inactive; TNAP inh no acc: inactive; PMI act: inactive

How did CC1CCCCC1NC1=NCCCS1 (configuration not stated) do in these assays?
TNAP act hiacc: inactive; TNAP inh hiacc: inactive; PMI act satM6P: inactive; TNAP inh no acc: inactive; PMI act: inactive

What do the screens show for `Fc1ccc(N/N=C2/CC(c3ccccc3)Oc3ccccc32)c(F)c1` (configuration not stated)?
TNAP act hiacc: inactive; TNAP inh hiacc: inactive; PMI act satM6P: 2.5; TNAP inh no acc: inactive; PMI act: inactive

What do the screens show for `CC1=NN(C(C#N)c2c(C)nn(Cc3ccccc3)c2C)C(C)(C)C1` (configuration not stated)?
TNAP act hiacc: inactive; TNAP inh hiacc: inactive; PMI act satM6P: inactive; TNAP inh no acc: inactive; PMI act: inactive

What do the screens show for `O=C(O)c1cc(-c2ccccc2)n[nH]1`?
TNAP act hiacc: inactive; TNAP inh hiacc: inactive; PMI act satM6P: inactive; TNAP inh no acc: 86; PMI act: inactive

How did COc1ccc(-c2[nH]ncc2CN2CCCC2c2nonc2C)c(F)c1 (configuration not stated) do in these assays?
TNAP act hiacc: inactive; TNAP inh hiacc: inactive; PMI act satM6P: inactive; TNAP inh no acc: 51; PMI act: inactive

How did Cc1ccc(COn2c(-c3ccc(Cl)cc3)nc3ccc([N+](=O)[O-])cc32)cc1 do in these assays?
TNAP act hiacc: inactive; TNAP inh hiacc: inactive; PMI act satM6P: inactive; TNAP inh no acc: inactive; PMI act: inactive

Results for CCOC(=O)C(NCc1ccc(F)cc1)(NC(=O)c1ccccc1)C(F)(F)F (configuration not stated) ?
TNAP act hiacc: inactive; TNAP inh hiacc: inactive; PMI act satM6P: inactive; TNAP inh no acc: inactive; PMI act: inactive

What do the screens show for `CC(C)(C)c1nc(S(=O)(=O)c2ccc(Cl)cc2)c(N2CCOCC2)o1`?
TNAP act hiacc: inactive; TNAP inh hiacc: inactive; PMI act satM6P: 2.1; TNAP inh no acc: inactive; PMI act: inactive

Results for C/C(=N\N=C\c1ccc(N(C)C)cc1)c1cccc([N+](=O)[O-])c1 ?
TNAP act hiacc: inactive; TNAP inh hiacc: inactive; PMI act satM6P: 2.3; TNAP inh no acc: inactive; PMI act: inactive

What do the screens show for `CN(C)S(=O)(=O)c1cccc(NC(=O)CN2C(=O)NC(CCc3ccccc3)C2=O)c1` (configuration not stated)?
TNAP act hiacc: inactive; TNAP inh hiacc: inactive; PMI act satM6P: inactive; TNAP inh no acc: inactive; PMI act: inactive

What do the screens show for `COC(=O)Cc1cc(=O)[nH]c(Nc2nc3ccccc3o2)n1`?
TNAP act hiacc: inactive; TNAP inh hiacc: inactive; PMI act satM6P: inactive; TNAP inh no acc: 74.6; PMI act: inactive

How did O=C(COC(=O)c1ccc2ccccc2n1)Nc1cccc(S(=O)(=O)NC2=NCCCCC2)c1 do in these assays?
TNAP act hiacc: 2; TNAP inh hiacc: inactive; PMI act satM6P: inactive; TNAP inh no acc: inactive; PMI act: inactive

Results for O=C(O)c1cc(N2N=C(C(F)(F)F)/C(=C/C=C/c3ccco3)C2=O)ccc1Cl ?
TNAP act hiacc: inactive; TNAP inh hiacc: inactive; PMI act satM6P: 2.2; TNAP inh no acc: inactive; PMI act: inactive

Results for CC1CCC(NC(=O)C(NC(=O)c2ccccc2)C(C)C)CC1 (configuration not stated) ?
TNAP act hiacc: inactive; TNAP inh hiacc: inactive; PMI act satM6P: inactive; TNAP inh no acc: inactive; PMI act: inactive

What do the screens show for `C/C(=N\Nc1ccc(F)cc1F)c1ccccc1O`?
TNAP act hiacc: inactive; TNAP inh hiacc: inactive; PMI act satM6P: 2.3; TNAP inh no acc: inactive; PMI act: inactive

What do the screens show for `O=C(O)C1=C[C@H](c2csc3ccccc23)C[C@H](OCCCCO)O1`?
TNAP act hiacc: inactive; TNAP inh hiacc: inactive; PMI act satM6P: inactive; TNAP inh no acc: inactive; PMI act: inactive

How did CCOC(=O)C(C)On1c(-c2ccccc2)nc2ccc([N+](=O)[O-])cc21 (configuration not stated) do in these assays?
TNAP act hiacc: inactive; TNAP inh hiacc: inactive; PMI act satM6P: 2; TNAP inh no acc: inactive; PMI act: inactive

How did CCNC(=S)N1CCC(n2cnc3ccccc32)CC1 do in these assays?
TNAP act hiacc: inactive; TNAP inh hiacc: inactive; PMI act satM6P: inactive; TNAP inh no acc: inactive; PMI act: inactive

Results for Cc1ccc(-c2nc3sc(C(N)=O)c(N)c3c3c2CCCC3)cc1 ?
TNAP act hiacc: inactive; TNAP inh hiacc: inactive; PMI act satM6P: 2.4; TNAP inh no acc: inactive; PMI act: inactive

Results for COc1cccc(NC(=O)C2CCC(CNS(=O)(=O)c3cccs3)CC2)c1 (configuration not stated) ?
TNAP act hiacc: inactive; TNAP inh hiacc: inactive; PMI act satM6P: inactive; TNAP inh no acc: inactive; PMI act: inactive

What do the screens show for `CCCc1n[nH]c2c1C(=O)C(C(=O)OC)C(C)(C)C2` (configuration not stated)?
TNAP act hiacc: inactive; TNAP inh hiacc: inactive; PMI act satM6P: inactive; TNAP inh no acc: 61.3; PMI act: inactive

Results for C=C1c2ccccc2NC(=S)N1Cc1ccc2c(c1)OCO2 ?
TNAP act hiacc: inactive; TNAP inh hiacc: inactive; PMI act satM6P: inactive; TNAP inh no acc: inactive; PMI act: inactive

Results for CCCC1Nc2ccc(C(=O)O)cc2C2C=CCC12 (configuration not stated) ?
TNAP act hiacc: inactive; TNAP inh hiacc: inactive; PMI act satM6P: 2; TNAP inh no acc: inactive; PMI act: inactive

Results for O=C(O)c1ccccc1C(=O)NNc1ccc(F)cc1F ?
TNAP act hiacc: inactive; TNAP inh hiacc: inactive; PMI act satM6P: 2.5; TNAP inh no acc: inactive; PMI act: inactive

Results for O=c1cc(-c2ccc([N+](=O)[O-])cc2)nc2cc(-c3ccc(Cl)cc3)[nH]n12 ?
TNAP act hiacc: inactive; TNAP inh hiacc: inactive; PMI act satM6P: inactive; TNAP inh no acc: 51.4; PMI act: inactive

What do the screens show for `O=C1Nc2cc(S(=O)(=O)N3CCCC3)ccc2N2CCCC12` (configuration not stated)?
TNAP act hiacc: inactive; TNAP inh hiacc: inactive; PMI act satM6P: 2; TNAP inh no acc: inactive; PMI act: inactive

How did CCN(Cc1ccncc1)Cc1cn[nH]c1-c1ccc(OC)cc1F do in these assays?
TNAP act hiacc: inactive; TNAP inh hiacc: inactive; PMI act satM6P: inactive; TNAP inh no acc: 54.7; PMI act: inactive

What do the screens show for `O=C(c1ccc(Cl)cc1)c1c[nH]c(C(=O)C(Cl)(Cl)Cl)c1`?
TNAP act hiacc: inactive; TNAP inh hiacc: inactive; PMI act satM6P: inactive; TNAP inh no acc: inactive; PMI act: inactive

What do the screens show for `CCOC(=O)c1cc(-c2cccc([N+](=O)[O-])c2)n[nH]1`?
TNAP act hiacc: inactive; TNAP inh hiacc: inactive; PMI act satM6P: inactive; TNAP inh no acc: 61.6; PMI act: inactive

Results for O=C(COC(=O)Cc1ccc(Cl)cc1)Nc1c(F)cccc1F ?
TNAP act hiacc: inactive; TNAP inh hiacc: inactive; PMI act satM6P: inactive; TNAP inh no acc: inactive; PMI act: inactive
